# Experimental data taken from ChEMBL document CHEMBL1130018, “Synthesis and anticonvulsant activities of 3,3-dialkyl- and 3-alkyl-3-benzyl-2-piperidinones (delta-valerolactams) and hexahydro-2H-azepin-2-ones (epsilon-caprolactams)” (J Med Chem, 1997).
# Experiments:
# [1] = Neurotoxicity was evaluated by a rotarod test; format: toxicity; conditions: mouse
# Method in brief: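 Mice were given at least four i.p. doses of compound in 30% polyethylene glycol at 0.01 mL/g, with six per dose, then tested on the rotorod. TD50 is the dose at which 50% failed, with 95% fiducial limits. Where these could not be calculated, the highest all-nontoxic dose and the lowest all-toxic dose are given instead.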
# [2] = biological target: GABA-A receptor; anion channel; assay: Ability to displace radioligand [35S]TBPS from Gamma-aminobutyric acid A receptor binding site in rat brain membranes; format: cell membranes
# Method in brief: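 Values are mean and range from duplicate experiments, each run in triplicate. For some lactams the values are mean ± SEM of three experiments run in triplicate. Read-out is IC50 (mM) for displacement of [35S]TBPS.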
# [3] = Protective Index (PI) determined as the ratio of toxic dose (TD50) and effective dose (ED50 (MES)); format: ADME; conditions: mouse; read-out: PI
# Method in brief: (§1)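 The protective index was calculated as rotorod TD50 divided by the ED50 against PTZ- or MES-induced seizures. All values come from i.p. dosing in 30% polyethylene glycol in mice, six per dose.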
# [4] = Protective Index (PI) determined as the ratio of toxic dose (TD50) and effective dose (ED50 (PTZ)); format: ADME; conditions: mouse; read-out: PI; method in brief: as §1
# Mus musculus [5] = organism: Mus musculus; assay: Anticonvulsant activity expressed as dose at which 50% of the mice were protected from tonic hindlimb seizures induced by maximal electroshock (MES); format: functional
# Method in brief: (§2)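 Mice were given at least four doses, with six animals per dose. Compound was dissolved in 30% polyethylene glycol and injected i.p. at 0.01 mL/g body weight. Challenge was pentylenetetrazole 85 mg/kg (clonic seizures) or maximal electroshock (tonic hindlimb extension). ED50 is the dose protecting 50%, with 95% fiducial limits.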
# Rattus norvegicus [6] = organism: Rattus norvegicus; assay: Antagonism of compound (1 mM) induced potentiation of 3 uM GABA-mediated chloride currents in cultured rat hippocampal neurons; format: functional
# Method in brief: (§3)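 Whole-cell peak current evoked by 3 μM GABA, with test compound alone or with 3 mM α-isopropyl-α-methyl-γ-butyrolactone, in cultured rat hippocampal neurons. Each peak was normalized to the peak from 3 μM GABA alone on the same cell, with 100% meaning no change. Values are mean ± SEM over 5–14 cells. Alone vs plus antagonist was compared by Student's t test.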
# Mus musculus [7] = assay: Anticonvulsant activity expressed as dose at which 50% of the mice were protected from clonic seizures induced by pentylenetetrazole (85 mg/Kg); format: functional; method in brief: as §2
# [8] = biological target: GABA-A receptor; anion channel (Rattus norvegicus) (UniProt O09028+P15431+P18506+P18508+P19969+P20236+P23574+P23576+P28471+P28473+P30191+P62813+P63079+P63138+Q91ZM7+Q9ES14); assay: Induced potentiation of 3 uM GABA-mediated chloride currents at 1 mM in the presence of 3 mM alpha-IMGBL (picrotoxin antagonist); format: functional; method in brief: as §3
# Rattus norvegicus [9] = organism: Rattus norvegicus; assay: Antagonism of compound (300 uM) induced potentiation of 3 uM GABA-mediated chloride currents in cultured rat hippocampal neurons; format: functional; method in brief: as §3
# Rattus norvegicus [10] = organism: Rattus norvegicus; assay: Antagonism of compound (600 uM) induced potentiation of 3 uM GABA-mediated chloride currents in cultured rat hippocampal neurons; format: functional
# Method in brief: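 Cultured rat hippocampal neurons. Test compound was applied with 3 μM GABA, with and without α-isopropyl-α-methyl-γ-butyrolactone (3 mM). Peak current was normalized to the peak from 3 μM GABA alone on the same cell, where 100% means no change. Mean ± SEM over N cells; Student's t test compared compound alone with compound plus antagonist.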
# Rattus norvegicus [11] = organism: Rattus norvegicus; assay: Antagonism of compound (200 uM) induced potentiation of 3 uM GABA-mediated chloride currents in cultured rat hippocampal neurons; format: functional; method in brief: as §3
# Mus musculus [12] = assay: Anticonvulsant activity expressed as dose at which 50% of the mice were protected from clonic seizures induced by pentylenetetrazole (85 mg/Kg); cytotoxicity observed at 300 mg/kg; format: functional
Structure (SMILES),TD50 [1] [mg/kg],IC50 [2] [µM],selectivity ratio [3],selectivity ratio [4],ED50 (Mus musculus [5]) [mg/kg],Response (Rattus norvegicus [6]) [%],ED50 (Mus musculus [7]) [mg/kg],Response [8] [%],Response (Rattus norvegicus [9]) [%],Response (Rattus norvegicus [10]) [%],Response (Rattus norvegicus [11]) [%],ED50 (Mus musculus [12]) [mg/kg]
CC1CCCNC1=O (configuration not stated),> 600,27700,–,–,–,–,–,–,–,–,–,–
CCC1(c2ccccc2)C(=O)NC(=O)NC1=O [PHENOBARBITAL],88,–,5.18,4,17,–,–,–,–,–,–,–
CCC1(CC)CCCNC1=O,165,1310,3.06,4.46,54,142,37,102,–,–,–,–
CCC1(Cc2ccccc2)CCCNC1=O (configuration not stated),103,270,1.47,1.69,70,–,–,93,138,–,–,–
CCC1(CC)CCNC1=O,–,–,1.49,5.65,–,–,–,–,–,–,–,–
O=C1NCCCC1Cc1ccccc1 (configuration not stated),289,1440,7.05,3.52,41,–,82,–,–,–,–,–
CC1(Cc2ccccc2)CCCNC1=O (configuration not stated),125,730,2.5,2.23,50,–,–,–,–,–,–,–
CCC1(Cc2ccccc2)CCCCNC1=O (configuration not stated),> 100,90,–,–,> 100,–,> 100,107,–,128,–,–
CCC1CCCNC1=O (configuration not stated),> 325,8780,> 0.59,> 1.09,550,–,297,–,–,–,–,–
CCC1CCCCNC1=O (configuration not stated),145,3200,0.58,0.69,249,–,210,–,–,–,–,–
CCC1(C)CCCNC1=O (configuration not stated),378,4410,1.9,2.25,199,–,168,–,–,–,–,–
CCCC(CCC)C(=O)O [VALPROIC ACID],–,–,–,–,206,–,–,–,–,–,–,–
CCC1(C)CC(=O)NC1=O (configuration not stated) [ETHOSUXIMIDE],378,–,< 0.67,2.35,> 562,–,–,–,–,–,–,–
O=C1NCCC1Cc1ccccc1 (configuration not stated),–,–,3.51,2.03,–,–,–,–,–,–,–,–
O=C1CCCCN1,> 600,197000,–,–,> 600,–,–,–,–,–,–,–
CCC1(CC)CCCCNC1=O,131,380,0.74,0.58,178,–,226,105,–,–,117,–
O=C1CCCCCN1 [CAPROLACTAM],< 300,17400,< 1,< 1,> 300,–,–,–,–,–,–,> 300
